Measured values of several laboratories.
Protocols differ between the studies behind these lines.
Target: Mitogen-activated protein kinase kinase kinase 1 (MAP3K1, Homo sapiens, UniProt Q13233)

SMILES	assay	conditions	remaining binding [%]
c1cnn2ncc(-c3ccnc(N4CCC45COC5)n3)c2c1	binding	1 µM	76
CNC(=O)Nc1ccc2c(c1)CC[C@@]21OC(=O)N(CC(=O)N(Cc2ccc(F)cc2)[C@@H](C)C(F)(F)F)C1=O	cell-free assay, competition with immobilised ligand	1 µM	68
O=C(NCCCN1CCOCC1)c1ccc(Nc2ncc(Cl)c(-c3ccc(Cl)s3)n2)cc1	binding, competition with immobilised ligand	1 µM	100
COc1cnc(Nc2cccc(S(N)(=O)=O)c2)nc1N1CCN(c2ccccc2)C(=O)C1	binding, competition with immobilised ligand	1 µM	96
O=C(NCC1CCOCC1)c1n[nH]cc1NC(=O)c1c(F)cccc1F	binding, competition with immobilised ligand	1 µM	75
CCCOc1ccc([C@@H]2[C@@H](C(=O)O)[C@H](c3ccc4c(c3)OCO4)CN2CC(=O)Nc2c(CC)cccc2CC)cc1	cell-free assay, competition with immobilised ligand	1 µM	80
C[C@@H]1CCN(c2nccc(-c3cnn4ncccc34)n2)C1	binding	1 µM	85
C[C@@H](c1ccc(-n2cnc3c(N)ncnc32)cc1)N1CCc2nn(C)c(Cc3ccccc3)c2C1=O	binding, competition with immobilised ligand	0.1 µM	60
Cc1cnc(Nc2ccc(C(=O)N3CCC(N4CCCC4)CC3)cc2)nc1-c1cc2ccccc2s1	binding, competition with immobilised ligand	1 µM	70
N[C@H]1CCN(c2nccc(-c3cnn4ncccc34)n2)C1	binding	1 µM	98
CNC(=O)c1ccc(Nc2ncc(C(F)(F)F)c(NCc3nccnc3N(C)S(C)(=O)=O)n2)cc1	cell-free assay, competition with immobilised ligand	0.1 µM	100
CCN1CCN(Cc2ccc(C(=O)Nc3ccc(C)c(Oc4ccc5c(c4)CC(=O)N5)c3)cc2C(F)(F)F)CC1	binding, competition with immobilised ligand	1 µM	100
Nc1ncc2c(n1)-c1c([nH]c3ccc(C#CC4CC4)cc13)CCCC2	binding, competition with immobilised ligand	1 µM	97
O=C1NC(c2ccccn2)Sc2ccccc21 (stereo not shown)	cell-free assay, competition with immobilised ligand	1 µM	55
CN(C)c1nccc(-c2cnn3ncccc23)n1	binding	1 µM	91
CNC(=O)[C@@H]1CC[C@@H](n2c(-c3ccc4cnccc4c3)nc3ccc(C(=O)NCc4cccc(C(N)=O)c4)cc32)C1	binding, competition with immobilised ligand	1 µM	95
CO[C@@H](C)c1c(Nc2ccc([C@H](N(C)C(=O)C3CCS(=O)(=O)CC3)C(F)(F)F)cc2)cnc2cc(Cl)nn12	cell-free assay, competition with immobilised ligand	1 µM	100
CN(C)c1ncc(F)c(-c2cnn3ncccc23)n1	binding	1 µM	80
Cc1cc(NC(=O)c2cccc(S(F)(F)(F)(F)F)c2)cc(-n2ccn3nc(-c4cccnc4)cc23)c1	cell-free assay, competition with immobilised ligand	1 µM	90
COc1ccnn2ncc(-c3ccnc(N(C)C)n3)c12	binding	1 µM	100
CS(=O)(=O)N1CCCC(NC(=O)[C@H](CCC2CCCCC2)NC(=O)c2ccc(CNc3ncnc4c3nnn4-c3ccccc3)cc2)C1 (stereo partly shown)	cell-free assay, competition with immobilised ligand	0.1 µM	81
O=C(c1ccc(Nc2ncc(Cl)c(-c3ccc(Cl)s3)n2)cc1)N1CCC(N2CCCC2)CC1	binding, competition with immobilised ligand	1 µM	90
